Source: paper PMC2804034 (Journal of medicinal chemistry, 2010)
Converted amounts (≈) assume the structure as drawn.

How the values were obtained:
[1] = tested on: Trypanosoma brucei brucei strain 221; test: Trypanosoma brucei brucei assay; format: cell-based; settings: for MIC50: Trypanosoma brucei, 48 h, read-out: Tbb MIC50; for trypanocidal activity against T. brucei: up to 100 μM
cruzain = cruzain (Trypanosoma cruzi, UniProt P25779); test: Cruzain enzymatic assay in 96-well plate format; format: biochemical; settings: secondary assays performed at UCSF
Chain of cruzain (P25779 123-337 limits assumed): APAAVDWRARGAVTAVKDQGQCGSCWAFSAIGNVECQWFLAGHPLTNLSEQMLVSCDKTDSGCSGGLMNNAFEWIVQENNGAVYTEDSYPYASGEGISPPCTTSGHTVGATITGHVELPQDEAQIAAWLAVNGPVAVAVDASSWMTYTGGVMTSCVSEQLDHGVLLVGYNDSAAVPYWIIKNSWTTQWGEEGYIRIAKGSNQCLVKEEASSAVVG
Summary of the method: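 Recombinant cruzain (4 nM final) in 100 mM sodium acetate pH 5.5, 5 mM DTT, 0.001% Triton X-100, preincubated 5 min at room temperature with test compound in DMSO. Reaction started with Z-Phe-Arg-AMC (10 μM). AMC release was followed as the rate of fluorescence increase (ex 355, em 460 nm). DMSO-only wells served as uninhibited control. IC50 was obtained by curve fitting.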

[2] = tested on: Y strain T. cruzi trypomastigotes; test: Trypanosoma cruzi assay in infected J774 macrophages; format: cell-based; settings: for activity against T. cruzi: 27 days treatment; for effect against the T. cruzi parasite in cell culture: infected macrophages
J774 macrophages = test: Compound toxicity for host macrophages in the T. cruzi assay; format: cell-based; settings: 5 μM

MIC50 [1] [µM]	Structure (SMILES)	effect against the T. cruzi parasite in cell culture [2]	further results
> 100	N#Cc1nc(N)nc(N(c2ccccc2)c2ccccc2)n1 [Compound 4]		trypanocidal activity against T. brucei [1]: no trypanocidal activity; IC50 values (in words) (cruzain): mid-nanomolar
100 (≈ 32.5 µg/mL)	N#Cc1nc(Nc2cccc([N+](=O)[O-])c2)nc(NC2CCCC2)n1 [Compound 20]		
6 (≈ 1.89 µg/mL)	N#Cc1nc(Nc2cccc(Cl)c2)nc(NC2CCCC2)n1 [Compound 22]	no effect	activity against T. cruzi ([2]; 5 μM): inactive
6 (≈ 2.16 µg/mL)	N#Cc1nc(Nc2cccc(Br)c2)nc(NC2CCCC2)n1 [Compound 23]	no effect	toxicity against macrophages (J774 macrophages): toxic
> 100	N#Cc1nc(Nc2ccc(Br)cc2)nc(NC2CCCC2)n1 [Compound 26]		
6 (≈ 1.9 µg/mL)	N#Cc1nc(Nc2cc(F)cc(F)c2)nc(NC2CCCC2)n1 [Compound 29, 4-(cyclopentylamino)-6-(3,5-difluorophenylamino)-1,3,5-triazine-2-carbonitrile]		toxicity against macrophages (J774 macrophages): toxic
25 (≈ 7.47 µg/mL)	CCn1cnc2c(Nc3cccc(Cl)c3)nc(C#N)nc21 [Compound 35, 6-(3-chlorophenylamino)-9-ethyl-9H-purine-2-carbonitrile]	no effect	activity against T. cruzi ([2]; 10 μM): inactive

More lines, now with the values behind:

Structure (SMILES)	MIC50 [1] [µM]	effect against the T. cruzi parasite in cell culture [2]	further results
CCOc1nc(C#N)nc(N2CCCCC2)n1 [Compound 3]	> 100		trypanocidal activity against T. brucei [1]: no trypanocidal activity; IC50 values (in words) (cruzain): mid-nanomolar
N#Cc1nc(Nc2cccc(F)c2)nc(NC2CCCC2)n1 [Compound 21]	100 (≈ 29.8 µg/mL)		
N#Cc1nc(Nc2ccc(F)cc2)nc(NC2CCCC2)n1 [Compound 24]	> 100		
Cc1cccc(Nc2nc(C#N)nc(NC3CCCC3)n2)c1 [Compound 25]	25 (≈ 7.36 µg/mL)	no effect	activity against T. cruzi ([2]; 5 μM): inactive
N#Cc1nc(Nc2cccc(-c3ccccc3)c2)nc(NC2CCCC2)n1 [Compound 27]	25 (≈ 8.91 µg/mL)		activity against T. cruzi ([2]; 5 μM): inactive
N#Cc1nc(Nc2cccc(C(F)(F)F)c2)nc(NC2CCCC2)n1 [Compound 28]	25 (≈ 8.71 µg/mL)		activity against T. cruzi ([2]; 5 μM): inactive
N#Cc1nc(Nc2cc(Cl)cc(Cl)c2)nc(NC2CCCC2)n1 [Compound 30]	25 (≈ 8.73 µg/mL)		activity against T. cruzi ([2]; 5 μM): inactive
N#Cc1nc(NCC(F)F)nc(Nc2cc(F)cc(F)c2)n1 [Compound 31]	6 (≈ 1.87 µg/mL)		
CCn1cnc2c(Nc3cc(F)cc(F)c3)nc(C#N)nc21 [Compound 32, 6-(3,5-difluorophenylamino)-9-ethyl-9H-purine-2-carbonitrile]	25 (≈ 7.51 µg/mL)	no effect	activity against T. cruzi ([2]; 10 μM): inactive
N#Cc1nc(Nc2cccc(Cl)c2)c2ncn(C3CCCC3)c2n1 [Compound 36]	100 (≈ 33.9 µg/mL)	no effect	activity against T. cruzi ([2]; 10 μM): inactive
CN1CCN(C(=O)N[C@@H](Cc2ccccc2)C(=O)N[C@H](/C=C/S(=O)(=O)c2ccccc2)CCc2ccccc2)CC1 [Compound K777, reference compound]			activity against T. cruzi ([2]; 10 μM): cured cell infection
